Values after ≈ are worked out from the molar mass of the structure shown.
How the values were obtained:
DNA topoisomerase II = DNA topoisomerase II (Homo sapiens, UniProt P11388+Q02880); test: […] human DNA Topoisomerase II; type: protein assay
Method in brief: (§1)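 Human topoisomerase reactions used supercoiled pBR322 (100 ng) with 1 unit enzyme in the supplier's reaction buffer and compounds in DMSO. Incubation was 30 min, stopped with SDS/sucrose dye.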

DNA topoisomerase 1 = molecular target: T1, DNA topoisomerase 1 (Homo sapiens, UniProt P11387); test: Antibacterial activity against human DNA Topo I.; method in brief: as §1
T1 sequence (P11387 whole entry): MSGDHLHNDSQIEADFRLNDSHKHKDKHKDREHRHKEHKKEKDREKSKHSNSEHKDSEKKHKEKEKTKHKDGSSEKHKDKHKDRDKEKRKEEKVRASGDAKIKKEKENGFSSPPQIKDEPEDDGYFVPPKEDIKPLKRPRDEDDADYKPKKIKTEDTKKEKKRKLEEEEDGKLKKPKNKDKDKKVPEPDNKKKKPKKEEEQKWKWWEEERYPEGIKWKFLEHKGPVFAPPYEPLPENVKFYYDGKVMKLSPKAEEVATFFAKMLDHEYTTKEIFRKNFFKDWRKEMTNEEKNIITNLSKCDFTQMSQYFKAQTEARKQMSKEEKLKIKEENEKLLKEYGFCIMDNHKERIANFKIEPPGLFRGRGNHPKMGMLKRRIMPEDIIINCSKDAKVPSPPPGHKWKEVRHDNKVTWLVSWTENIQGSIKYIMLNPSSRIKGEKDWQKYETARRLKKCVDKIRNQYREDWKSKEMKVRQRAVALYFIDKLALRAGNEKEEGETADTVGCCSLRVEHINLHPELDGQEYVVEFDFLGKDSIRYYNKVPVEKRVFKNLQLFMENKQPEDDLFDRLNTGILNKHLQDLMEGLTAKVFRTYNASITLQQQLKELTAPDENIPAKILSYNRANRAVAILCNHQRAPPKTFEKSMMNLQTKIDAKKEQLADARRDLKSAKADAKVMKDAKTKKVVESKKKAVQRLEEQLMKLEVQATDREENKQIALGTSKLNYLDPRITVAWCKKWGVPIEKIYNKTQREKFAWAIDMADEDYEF

Escherichia coli = test: Antibacterial activity against Escherichia coli Neumann.; type: functional
Method in brief: (§2)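 Agar dilution MIC on IsoSensitest agar or Mueller Hinton agar with 10% horse blood and IsoVitaleX. Overnight cultures were grown in BHI broth for staphylococci and enterobacteria, or in BHI plus 10% bovine serum for streptococci and enterococci, then diluted 1:100. Compounds were tested at 0.125-64 µg/mL. Plates were incubated aerobically at 37 °C for about 20 h. MIC = first concentration with no visible growth.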

Enterococcus faecium [1] = test: Antibacterial activity against Enterococcus faecium L4001.; type: functional; method in brief: as §2
Enterococcus faecalis [2] = test: Antibacterial activity against Enterococcus faecalis 27251.; type: functional; method in brief: as §2
Enterococcus faecalis [3] = test: Antibacterial activity against Enterococcus faecalis 27253.; type: functional; method in brief: as §2
Klebsiella pneumoniae [4] = test: Antibacterial activity against Klebsiella pneumoniae 8085.; type: functional; method in brief: as §2
Klebsiella pneumoniae [5] = test: Antibacterial activity against Klebsiella pneumoniae 63.; type: functional; method in brief: as §2
Proteus mirabilis = test: Antibacterial activity against Proteus mirabilis 1235.; type: functional; method in brief: as §2
Proteus vulgaris = test: Antibacterial activity against Proteus vulgaris 1017.; type: functional; method in brief: as §2
Staphylococcus aureus [6] = test: Antibacterial activity against Staphylococcus aureus 133.; type: functional; method in brief: as §2
Staphylococcus aureus [7] = test: Antibacterial activity against Staphylococcus aureus 25470.; type: functional; method in brief: as §2
Staphylococcus aureus [8] = test: Antibacterial activity against Staphylococcus aureus 25701.; type: functional; method in brief: as §2
Staphylococcus aureus [9] = test: Antibacterial activity against Staphylococcus aureus 44(25508).; type: functional; method in brief: as §2
Staphylococcus aureus [10] = test: Antibacterial activity against Staphylococcus aureus 48 N.; type: functional; method in brief: as §2
Staphylococcus aureus [11] = test: Antibacterial activity against Staphylococcus aureus 9TV.; type: functional; method in brief: as §2
[12] = tested on: Staphylococcus saprophyticus; test: Antibacterial activity against Staphylococcus saprophyticus 2916.; type: functional; method in brief: as §2
Streptococcus pyogenes [13] = test: Antibacterial activity against Streptococcus pyogenes Wacker.; type: functional; method in brief: as §2
Streptococcus pyogenes [14] = test: Antibacterial activity against Streptococcus pyogenes 4333.; type: functional; method in brief: as §2
Streptococcus pyogenes [15] = test: Antibacterial activity against Streptococcus pyogenes 4851.; type: functional; method in brief: as §2
Streptococcus pyogenes [16] = test: Antibacterial activity against Streptococcus pyogenes 7029.; type: functional; method in brief: as §2
[17] = tested on: Staphylococcus epidermidis; test: Antibacterial activity against Staphylococcus epidermidis 193.; type: functional; method in brief: as §2
[18] = tested on: Staphylococcus haemolyticus; test: Antibacterial activity against Staphylococcus haemolyticus 146.; type: functional; method in brief: as §2
Enterococcus faecium [19] = test: Antibacterial activity against Enterococcus faecium 27266.; type: functional; method in brief: as §2
Enterococcus faecalis [20] = test: Antibacterial activity against Enterococcus faecalis.; type: functional; method in brief: as §2
Staphylococcus aureus [21] = test: Antibacterial activity against Staphylococcus aureus 25923.; type: functional; method in brief: as §2
Streptococcus pyogenes [22] = test: Antibacterial activity against Streptococcus pyogenes.; type: functional; method in brief: as §2
[23] = tested on: Staphylococcus epidermidis; test: Antibacterial activity against Staphylococcus epidermidis.; type: functional; method in brief: as §2
Staphylococcus aureus [24] = test: Antibacterial activity against Staphylococcus aureus QR-54.; type: functional; method in brief: as §2

MIC (Escherichia coli) [µg/mL] | MIC (Enterococcus faecium [1]) [µg/mL] | MIC (Enterococcus faecalis [2]) [µg/mL] | MIC (Enterococcus faecalis [3]) [µg/mL] | MIC (Klebsiella pneumoniae [4]) [µg/mL] | MIC (Klebsiella pneumoniae [5]) [µg/mL] | MIC (Proteus mirabilis) [µg/mL] | MIC (Proteus vulgaris) [µg/mL] | MIC (Staphylococcus aureus [6]) [µg/mL] | MIC (Staphylococcus aureus [7]) [µg/mL] | MIC (Staphylococcus aureus [8]) [µg/mL] | MIC (Staphylococcus aureus [9]) [µg/mL] | MIC (Staphylococcus aureus [10]) [µg/mL] | MIC (Staphylococcus aureus [11]) [µg/mL] | MIC [12] [µg/mL] | MIC (Streptococcus pyogenes [13]) [µg/mL] | MIC (Streptococcus pyogenes [14]) [µg/mL] | MIC (Streptococcus pyogenes [15]) [µg/mL] | MIC (Streptococcus pyogenes [16]) [µg/mL] | MIC [17] [µg/mL] | SMILES | further results
> 64 | 2 (≈ 3.27 µM) | 2 (≈ 3.27 µM) | 1 (≈ 1.63 µM) | > 64 | > 64 | > 64 | > 64 | 1 (≈ 1.63 µM) | 1 (≈ 1.63 µM) | 1 (≈ 1.63 µM) | 2 (≈ 3.27 µM) | 1 (≈ 1.63 µM) | 1 (≈ 1.63 µM) | 1 (≈ 1.63 µM) | 1 (≈ 1.63 µM) | 1 (≈ 1.63 µM) | 1 (≈ 1.63 µM) | 2 (≈ 3.27 µM) | 0.5 (≈ 0.816 µM) | COC(=O)c1c(Br)c(OC)cc(O)c1CSC[C@H](Nc1nc(-c2ccc([N+](=O)[O-])cc2)cs1)C(=O)OC | IC50 (DNA topoisomerase II): 15 µg/mL (≈ 24.5 µM); IC50 (DNA topoisomerase 1): > 392 µM; MIC [18]: 1 µg/mL (≈ 1.63 µM); MIC (Enterococcus faecium [19]): 2 µg/mL (≈ 3.27 µM)
> 64 | 0.5 (≈ 0.782 µM) | 0.5 (≈ 0.782 µM) | 0.5 (≈ 0.782 µM) | > 64 | > 64 | > 64 | > 64 | 0.25 (≈ 0.391 µM) | 0.25 (≈ 0.391 µM) | < 0.12 | 0.25 (≈ 0.391 µM) | 0.25 (≈ 0.391 µM) | 0.25 (≈ 0.391 µM) | < 0.12 | 0.25 (≈ 0.391 µM) | 0.25 (≈ 0.391 µM) | 0.25 (≈ 0.391 µM) | 0.5 (≈ 0.782 µM) | < 0.12 | COC(=O)c1c(Br)c(OC)cc(O)c1CSC[C@H](Nc1nc(-c2ccc([N+](=O)[O-])cc2)cs1)C1=NOCCO1 | IC50 (DNA topoisomerase II): 60 µg/mL (≈ 93.8 µM); IC50 (DNA topoisomerase 1): > 375 µM; MIC [18]: < 0.12 µg/mL; MIC (Enterococcus faecium [19]): 0.5 µg/mL (≈ 0.782 µM)
> 64 | 0.5 (≈ 0.786 µM) | 0.5 (≈ 0.786 µM) | 0.25 (≈ 0.393 µM) | > 64 | > 64 | > 64 | > 64 | 0.25 (≈ 0.393 µM) | 0.25 (≈ 0.393 µM) | < 0.12 | 0.25 (≈ 0.393 µM) | 0.25 (≈ 0.393 µM) | 0.25 (≈ 0.393 µM) | 0.25 (≈ 0.393 µM) | 0.25 (≈ 0.393 µM) | < 0.12 | 0.25 (≈ 0.393 µM) | 0.5 (≈ 0.786 µM) | < 0.12 | COC(=O)c1c(Br)c(OC)cc(O)c1CSC[C@H](Nc1nc(-c2ccc([N+](=O)[O-])cc2)cs1)c1nc(C)no1 | IC50 (DNA topoisomerase II): 60 µg/mL (≈ 94.3 µM); IC50 (DNA topoisomerase 1): > 377 µM; MIC (Enterococcus faecalis [20]): 0.25 µg/mL (≈ 0.393 µM); MIC (Staphylococcus aureus [21]): 0.12 µg/mL (≈ 0.189 µM); MIC (Streptococcus pyogenes [22]): 0.12 µg/mL (≈ 0.189 µM); MIC [23]: 0.12 µg/mL (≈ 0.189 µM); MIC [18]: 0.25 µg/mL (≈ 0.393 µM); MIC (Staphylococcus aureus [24]): 0.25 µg/mL (≈ 0.393 µM); MIC (Enterococcus faecium [19]): 0.5 µg/mL (≈ 0.786 µM)
> 64 | > 64 | > 64 | > 64 | > 64 | > 64 | > 64 | > 64 | > 64 | > 64 | > 64 | > 64 | > 64 | > 64 | > 64 | > 64 | 64 (≈ 100 µM) | > 64 | > 64 | > 64 | COC(=O)c1c(Br)c(OC)cc(O)c1CSC[C@@H](Nc1nc(-c2ccc([N+](=O)[O-])cc2)cs1)C1=NOCCO1 | MIC [18]: > 64 µg/mL; MIC (Enterococcus faecium [19]): > 64 µg/mL

Reference: ChEMBL document CHEMBL1134350, “seco-Cyclothialidines: new concise synthesis, inhibitory activity toward bacterial and human DNA topoisomerases, and antibacterial properties” (J Med Chem, 2001)
